Hits are enriched below; roughly 2.4% of the tested compounds scored in any of these assays.
Rin1 Abl inh: inhibitors of Rin1-Abl protein binding, primary screen, biochemical, TR-FRET; Tyrosine-protein kinase ABL1 (Homo sapiens) + Ras and Rab interactor 1 (Homo sapiens), …; inhibition, % at 7.35 µM; 360,000 tested, 0.4% active; AID 588664, 2011; in the data active = inhibition above about 5%, passing the limit was not always enough
Rpn11 block: Rpn11 (PSMD14) deubiquitinase inhibitors, primary screen, biochemical, fluorescence polarization, uHTS. inhibition, % at 20 µM. 360,000 tested, 0.59% active. human 26S proteasome, Ub4-pepOG fluorescence polarization; 20S core pre-blocked with epoxomicin;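 active = inhibition at 20 µM, scaled to each plate's controls, above about 33%, limit read from the data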
CSN inh: inhibitors of CSN-mediated cullin deneddylation, primary screen, biochemical, fluorescence polarization, uHTS; inhibition, % at 12.5 µM; 360,000 tested, 0.38% active; Purified CSN, SCF-Nedd8-OG deneddylation; COP9 signalosome complex subunit 5 (Homo sapiens), Q92905;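 active = pattern-corrected inhibition above about 35%, with an unprinted fluorescence ratio check between 0.5 and 1.5, limit read from the data, passing the limit was not always enough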
Target sequence (Q92905 whole entry, looked up, one chain of several): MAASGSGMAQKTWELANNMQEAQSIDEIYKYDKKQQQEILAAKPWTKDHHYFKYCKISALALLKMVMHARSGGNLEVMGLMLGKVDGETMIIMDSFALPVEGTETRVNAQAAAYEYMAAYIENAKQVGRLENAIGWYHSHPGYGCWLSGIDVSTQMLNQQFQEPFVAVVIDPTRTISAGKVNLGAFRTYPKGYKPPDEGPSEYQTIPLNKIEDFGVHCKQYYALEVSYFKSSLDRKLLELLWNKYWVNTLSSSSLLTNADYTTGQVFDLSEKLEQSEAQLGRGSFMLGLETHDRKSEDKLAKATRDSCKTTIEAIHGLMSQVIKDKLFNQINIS
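Detection – fluorescence polarization · System – HEK293T-derived human Csn5 enzyme · Controls – substrate-only high control, full reaction low control · Timing – 90 min, room temperature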
HNF4A DNA FP: change in binding of human HNF4A to DNA, primary screen, biochemical, fluorescence polarization, FITC-DNA. Hepatocyte nuclear factor 4-alpha (Homo sapiens), P41235. 1 h. activity change, % at 10 µM. 360,000 tested, 0.3% active; in the data active = activity change above about 30%, passing the limit was not always enough
TPT1 inhibitor: Candida albicans TPT1 enzyme inhibitors, primary screen, biochemical, fluorescence polarization. tRNA 2'-phosphotransferase TPT1 (Candida albicans SC5314). recombinant caTPT1, FP RNA substrate dephosphorylation. inhibition, % at 5 µM. 300,000 tested, 0.81% active. AID 1962, 2009;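 active = inhibition above the mean of all tested compounds plus 3 SD, set per screening campaign, cut at about 24% in these data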
Neddyl block: inhibitors of cullin neddylation, primary screen, biochemical, TR-FRET, uHTS, NAE and Ubc12 | inhibition, % at 25 µM | 360,000 tested, 0.58% active | AID 651699, 2012 | NEDD8-conjugating enzyme Ubc12 (Homo sapiens) + NEDD8-activating enzyme E1 regulatory …; in the data active = inhibition above about 36%
Rpn11 confirm: Rpn11 (PSMD14) deubiquitinase inhibitors, confirmation, biochemical, fluorescence polarization, single concentration; purified human 26S proteasome, Ub4-pepOG fluorescence polarization; proteasome pretreated with epoxomicin; AID 602318, 2012; shares compounds with Rpn11 block; 1,900 tested, 29% active; inhibition, % at 20 µM
MMP-2 inh: MMP-2 enzyme inhibition, confirmation, counter-screen for RPN11 inhibitor project, biochemical, fluorescence, single concentration; shares compounds with Rpn11 block; recombinant MMP-2, FRET peptide cleavage fluorescence; inhibition, % at 20 µM; 1,900 tested, 4% active; AID 602330, 2012;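 note: human MMP-2 activated beforehand with APMA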
Thrombin inh: bovine thrombin protease inhibition, confirmation, counter-screen for Rpn11 inhibitor project, biochemical, fluorescence polarization, single concentration; shares compounds with Rpn11 block; bovine thrombin cleavage of Ub4-pepOG; inhibition, % at 20 µM; 1,900 tested, 13% active; AID 602333, 2012;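 active = mean inhibition at least 40% at 20 µM, or signal 3 deviations below plate average, so some actives read negative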
Each line names hits and unclear results; the compound was inactive in the other large screens (follow-up assays come after a bar, where shown). Cut-off read from the data, not from the text of the source, unless noted: active = inhibition above about 40%; inactive = the rest.

COc1ccc(CCNC(=O)CSc2ccc(-c3ccccc3)nn2)cc1OC	none
O=C(N/N=C/c1ccncc1)c1ccc(NC(=O)c2ccc(Cl)cc2)cc1	Rpn11 block 45 | Rpn11 confirm inactive | MMP-2 inh inactive | Thrombin inh inactive
Cc1nc(SCc2nc3ccc(Br)cc3[nH]2)c2oc3ccccc3c2n1	Rpn11 block 52 (no result: TPT1 inhibitor) | Rpn11 confirm 44 | MMP-2 inh inactive | Thrombin inh inactive
CCOC(=O)C1CCN(C(=O)c2cc3ccc(OC)cc3[nH]2)CC1	none
O=C(N/N=C/c1ccco1)c1ccc(NC(=O)c2ccc(Cl)cc2)cc1	Rpn11 block 43 | Rpn11 confirm inactive | MMP-2 inh inactive | Thrombin inh inactive
Oc1c(CN2CCOCC2)cc(CN2CCOCC2)cc1CN1CCOCC1	Rpn11 block 44 (no result: TPT1 inhibitor) | Rpn11 confirm inactive | MMP-2 inh inactive | Thrombin inh inactive
COc1ccc(CN(C)C(=O)CNC(=O)c2sc3ccccc3c2Cl)c(OC)c1	none (no result: TPT1 inhibitor)
Cc1cc(SCc2ccc(Cl)cc2Cl)nc(=O)[nH]1	Rpn11 block 52 | Rpn11 confirm inactive | MMP-2 inh inactive | Thrombin inh inactive
COc1ccc(CN(C(=O)c2snc(C(N)=O)c2N)C(C(=O)NC2CCCC2)c2ccco2)cc1 (configuration not stated)	none
O=C(N/N=C/c1ccncc1)c1cccc(NC(=O)c2ccccc2Cl)c1	none
CCOc1ncccc1C(=O)NCc1ccccc1Cl	none
COc1cc(/C=N/Nc2ccc([N+](=O)[O-])cc2S(=O)(=O)N2CCOCC2)cc(OC)c1OC	Rpn11 block 44 | Rpn11 confirm inactive | MMP-2 inh inactive | Thrombin inh inactive
CC(=O)c1cccc(S(=O)(=O)N2CCN(c3nc4cc(C)cc(C)c4cc3C#N)CC2)c1	Rpn11 block 43 | Rpn11 confirm inactive | MMP-2 inh inactive | Thrombin inh inactive
CCOc1ccc(C(=O)Nc2cccc(-c3nc4cccnc4o3)c2)cc1Cl	Rpn11 block 55 | Rpn11 confirm inactive | MMP-2 inh inactive | Thrombin inh inactive
COc1ccc(NC(=O)c2cc(OC)c(OC)cc2OC)c(S(=O)(=O)N2CCOCC2)c1	Rpn11 block 161 | Rpn11 confirm inactive | MMP-2 inh inactive | Thrombin inh inactive
Cc1ccc(S(=O)(=O)N2CCCC(C(=O)NCCc3ccc(S(N)(=O)=O)cc3)C2)cc1 (configuration not stated)	none
O=C(CCCN1C(=O)/C(=C/c2ccc3c(c2)OCO3)SC1=S)Nc1ccc(C(=O)O)cc1	Rpn11 block 56 | Rpn11 confirm 52 | MMP-2 inh inactive | Thrombin inh inactive
Cc1ccc(S(=O)(=O)c2c(N)n(CCC(C)C)c3nc4ccccc4nc23)cc1	none (not shown: Neddyl block)
NC1=NC(=O)/C(=C/c2ccc(OCC(=O)O)cc2)S1	none (no result: TPT1 inhibitor)
CCCCCc1ccc(OCCC[n+]2ccccc2)c(CCCCC)c1	none

Source: PubChem
